Key:
Histone deacetylase 7 = biological target: T1, Histone deacetylase 7 (Homo sapiens, UniProt Q8WUI4); assay: Inhibition of human recombinant HDAC7 using Boc-lys(Ac)-AMC as substrate preincubated for 20 mins with substrate measured after 60 mins by fluorescence analysis
T1 sequence (Q8WUI4 whole entry): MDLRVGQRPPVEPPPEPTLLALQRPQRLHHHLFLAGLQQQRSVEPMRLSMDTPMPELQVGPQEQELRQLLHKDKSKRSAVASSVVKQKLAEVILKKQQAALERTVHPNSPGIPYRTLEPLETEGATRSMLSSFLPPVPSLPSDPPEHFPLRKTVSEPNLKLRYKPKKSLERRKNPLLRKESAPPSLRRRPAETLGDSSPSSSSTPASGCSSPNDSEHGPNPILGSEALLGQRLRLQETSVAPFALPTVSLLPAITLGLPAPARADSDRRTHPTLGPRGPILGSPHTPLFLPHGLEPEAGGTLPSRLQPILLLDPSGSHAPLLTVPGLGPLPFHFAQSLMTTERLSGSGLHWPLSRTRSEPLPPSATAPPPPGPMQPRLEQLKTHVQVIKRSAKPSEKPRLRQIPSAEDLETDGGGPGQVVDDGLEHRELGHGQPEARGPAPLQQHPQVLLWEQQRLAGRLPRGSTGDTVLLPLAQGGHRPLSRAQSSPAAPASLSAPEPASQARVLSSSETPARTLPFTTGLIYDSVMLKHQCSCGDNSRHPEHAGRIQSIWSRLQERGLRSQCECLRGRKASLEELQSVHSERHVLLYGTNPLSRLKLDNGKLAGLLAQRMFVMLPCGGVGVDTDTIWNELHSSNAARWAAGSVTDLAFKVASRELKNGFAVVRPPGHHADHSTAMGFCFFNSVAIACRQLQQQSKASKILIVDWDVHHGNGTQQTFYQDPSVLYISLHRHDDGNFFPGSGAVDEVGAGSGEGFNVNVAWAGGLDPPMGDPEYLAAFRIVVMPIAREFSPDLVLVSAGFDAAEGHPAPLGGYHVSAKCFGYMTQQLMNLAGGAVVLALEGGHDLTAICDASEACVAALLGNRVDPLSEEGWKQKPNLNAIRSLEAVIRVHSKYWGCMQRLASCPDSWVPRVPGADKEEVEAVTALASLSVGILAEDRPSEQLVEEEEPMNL

MCF7 [1] = assay: Selectivity index, ratio of GI50 for human A549 cells to GI50 for human MCF7 cells; assay type: functional
A549 = assay: Growth inhibition of human A549 cells after 96 hrs by sulphorhodamine B assay; assay type: functional; conditions: A549, 96 h
In short: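 SRB growth assay; MCF7 and WI38 seeded 4000 cells/well, A549 2000 cells/well, attached overnight, then exposed to freshly made drug solutions (0.1 to 50 μM) for 96 h. Fixed with cold 10% TCA, stained with 0.4% SRB; absorbance at 540 nm as percent of untreated control, IC50 from mean absorbance.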

MCF7 [2] = assay: Selectivity index, ratio of GI50 for human WI38 cells to GI50 for human MCF7 cells; assay type: functional

Question: Which IC50 (Histone deacetylase 7) does the source give for `N/N=C(\Cc1ccc(O)c(Br)c1)C(=O)NCCS` here?
Answer: 45 µM

Question: And the RatioGI50 (MCF7 [1])?
Answer: 10

Question: What about the GI50 (A549) of the same compound?
Answer: 33.4 µM

Question: What about the RatioGI50 (MCF7 [2]) of the same compound?
Answer: 10

Source: ChEMBL document CHEMBL2046381, “Defining the mechanism of action and enzymatic selectivity of psammaplin A against its epigenetic targets” (J Med Chem, 2012)
